What is called microsomal CLint is a measure of how fast metabolising enzymes remove a compound, apart from limits set by blood flow. For orientation: IC50 means the concentration at which inhibition is half-maximal. Read a low IC50 as greater potency. As a reminder, the MIC is the lowest concentration that inhibits growth of the organism. The term bioavailability denotes the share of a dose that reaches the circulation, judged against a reference dose that is usually intravenous. Higher therefore signals good availability. What is called solubility (thermodynamic) is the concentration in solution at equilibrium with solid. By solubility is commonly meant the dissolved amount per volume that the medium holds.

In brackets after ≈: the same amount, converted by molar mass.

The record followed here is ChEMBL document CHEMBL1155910, “Design of Helicobacter pylori glutamate racemase inhibitors as selective antibacterial agents: a novel pro-drug approach to increase exposure” (Bioorg Med Chem Lett, 2008).

Series [1] is described as follows: Intrinsic clearance in mouse liver microsome. The series is classed as ADME. The note with it: liver microsomes. In outline: (§1)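 Compounds incubated in vitro with human or mouse liver microsomes; parent and metabolite followed over roughly 30 min incubation; intrinsic clearance expressed as µl/min/mg.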
A general note: Liver microsomes are a subcellular fraction often used to study metabolism.

Another series deals with T1, Glutamate racemase (Helicobacter pylori (strain ATCC 700392 / 26695) (Campylobacterpylori), UniProt P56068).
T1 sequence (P56068 whole entry): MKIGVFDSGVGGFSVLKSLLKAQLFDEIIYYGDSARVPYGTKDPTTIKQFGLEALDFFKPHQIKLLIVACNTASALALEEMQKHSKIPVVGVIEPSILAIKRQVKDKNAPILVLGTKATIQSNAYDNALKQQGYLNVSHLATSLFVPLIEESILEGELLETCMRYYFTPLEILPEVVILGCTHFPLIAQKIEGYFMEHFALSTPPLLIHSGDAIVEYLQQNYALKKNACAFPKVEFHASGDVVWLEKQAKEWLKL
Put plainly: Inhibition of Helicobacter pylori MurI.

Series [2] concerns Helicobacter pylori. Put plainly: Antibacterial activity against hefC-deficient Helicobacter pylori by NCCLS method. The series is classed as functional. The essentials:
(§2)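 H. pylori MICs determined following NCCLS guidelines; values carry a twofold variance.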

Series [3] has as its system Helicobacter pylori. The series is described as follows: Antibacterial activity against wild type Helicobacter pylori by NCCLS method. The series is classed as functional. In outline: as §2
Series [4] is described as follows: Intrinsic clearance in human liver microsome. The following applies: liver microsomes. Format: ADME. In outline:
as §1

Series [5] in a line: Bioavailability in mouse at 40 mg/kg, po. The series is classed as ADME, organism-based. The note with it: in vivo.
The nature of series [6]: Equilibrium solubility of compound. Format: physicochemical.
Series [7] in a line: Aqueous solubility of compound. The series is classed as physicochemical. The note with it: buffer.
A short description of series [8]: Bioavailability in mouse. The series is classed as ADME, organism-based. The note with it: in vivo.
The test system of the next series is Mus musculus. The series is described as follows: Plasma concentration in mouse at 40 mg/kg, po. The following applies: in vivo. Format: ADME, organism-based. Also on record: dose 40 mg/kg, route oral.

On to `Cn1cc(S(C)(=O)=O)nc1-c1c2c(=O)n(C)c(=O)n(CC3CC3)c2nn1Cc1ccnc2ccc(Cl)cc12`, for which the microsomal CLint in series [1] turned out to be 56 µL/min/mg; in series [4], 23 µL/min/mg. Moreover, the half-maximal inhibitory concentration (IC50) at Glutamate racemase came out at 160 nM. For the same compound, the MIC was found to be 4 µg/mL (≈ 7.22 µM) against Helicobacter pylori [2] and 16 µg/mL (≈ 28.9 µM) in the series on Helicobacter pylori [3].
Consider `Cn1cc(S(C)(=O)=O)cc1-c1c2c(=O)n(C)c(=O)n(CC3CC3)c2nn1Cc1cn(C)c2ccc(Cl)cc12`, for which the intrinsic clearance (microsomal CLint) was 56 µL/min/mg in [1] and 23 µL/min/mg in [4]. In addition, the IC50 against Glutamate racemase is 33 nM. Besides, the results for the minimum inhibitory concentration (MIC) with Helicobacter pylori [2] and in the series with Helicobacter pylori [3] were 4 µg/mL (≈ 7.21 µM) and 16 µg/mL (≈ 28.8 µM), respectively.
Take `Cn1cc([S+](C)[O-])cc1-c1c2c(=O)n(C)c(=O)n(CC3CC3)c2nn1Cc1ccnc2ccc(Cl)cc12` (configuration not stated): the microsomal CLint in series [1] and in [4] was above 100 µL/min/mg each time. Moreover, in series [5], the bioavailability was 10%. In addition, half-maximal inhibition against Glutamate racemase (IC50) was put at 37 nM. The figures for the minimal inhibitory concentration (MIC) against Helicobacter pylori [2] and against Helicobacter pylori [3] were 0.5 µg/mL (≈ 0.931 µM) and 16 µg/mL (≈ 29.8 µM), respectively. In series [6], this compound had a thermodynamic solubility of 120 µM (≈ 64.4 µg/mL).
`Cn1cc(S(N)(=O)=O)nc1-c1c2c(=O)n(C)c(=O)n(CC3CC3)c2nn1Cc1c[nH]c2ccc(Cl)cc12`: the results for the intrinsic metabolic clearance (microsomal CLint) in series [1] and in series [4] were above 100 µL/min/mg and 56 µL/min/mg, respectively. For the same compound, the IC50 against Glutamate racemase was 38 nM. Moreover, the minimal inhibitory concentration (MIC) in the series with Helicobacter pylori [2] was 0.5 µg/mL (≈ 0.921 µM); against Helicobacter pylori [3], above 32 µg/mL.
Regarding `CONS(=O)(=O)c1cc(-c2c3c(=O)n(C)c(=O)n(CC4CC4)c3nn2Cc2c[nH]c3ccc(Cl)cc23)n(C)c1`, at Glutamate racemase, the half-inhibitory concentration (IC50) came out at 36 nM. For the same compound, the MIC in the series with Helicobacter pylori [2] and against Helicobacter pylori [3] was 8 µg/mL (≈ 14 µM) in each case.
Regarding `Cn1c(=O)c2c(-c3ccc(S(C)(=O)=O)o3)n(Cc3ccnc4ccc(Cl)cc34)nc2n(CC2CC2)c1=O`, the microsomal CLint worked out at 14 µL/min/mg in series [1] and 17 µL/min/mg in series [4]. The compound further gave an IC50 against Glutamate racemase of 1500 nM. Further, the MIC in the series on Helicobacter pylori [2] and against Helicobacter pylori [3] was above 64 µg/mL each time.
As for `Cn1cc([S+](C)[O-])cc1-c1c2c(=O)n(C)c(=O)n(CC3CC3)c2nn1Cc1c[nH]c2ccc(Cl)cc12` (configuration not stated), the microsomal CLint in series [1] and in series [4] was above 100 µL/min/mg each time. The compound also gave an IC50 against Glutamate racemase of 23 nM. For the same compound, the MIC in the series with Helicobacter pylori [2] was determined as 4 µg/mL (≈ 7.62 µM); with Helicobacter pylori [3], 16 µg/mL (≈ 30.5 µM).
With `Cn1cc(S(C)(=O)=O)nc1-c1c2c(=O)n(C)c(=O)n(CC3CC3)c2nn1Cc1c[nH]c2ccc(Cl)cc12`, the microsomal CLint in series [1] is above 100 µL/min/mg; in series [4] it was 49 µL/min/mg. The concentration for half-maximal inhibition (IC50) against Glutamate racemase amounted to 31 nM. The figures for the minimal inhibitory concentration (MIC) against Helicobacter pylori [2] and against Helicobacter pylori [3] were 2 µg/mL (≈ 3.69 µM) and 16 µg/mL (≈ 29.5 µM), respectively.
In series [7], `Cn1cc(C#N)cc1-c1c2c(=O)n(C)c(=O)n(CC3CC3)c2nn1Cc1ccnc2ccc(Cl)cc12` came in with a solubility below 0.4 µM. The results for the bioavailability in series [8] and in series [5] were below 10% and 7.5%, respectively. Also, the microsomal CLint was 50 µL/min/mg in [1] and below 14 µL/min/mg in series [4]. Besides, the IC50 against Glutamate racemase stood at 26 nM. The MIC against Helicobacter pylori [2] was determined as 0.25 µg/mL (≈ 0.5 µM); in the series on Helicobacter pylori [3], 0.5 µg/mL (≈ 1 µM).
`Cn1cc(S(N)(=O)=O)cc1-c1c2c(=O)n(C)c(=O)n(CC3CC3)c2nn1Cc1ccnc2ccc(Cl)cc12`: the microsomal CLint in [1] is below 14 µL/min/mg; in series [4] it was 22 µL/min/mg. The compound further showed an IC50 against Glutamate racemase of 16 nM. Further, the MIC against Helicobacter pylori [2] was found to be 0.25 µg/mL (≈ 0.451 µM); against Helicobacter pylori [3], 32 µg/mL (≈ 57.8 µM).
As for `Cc1oc(S(C)(=O)=O)cc1-c1c2c(=O)n(C)c(=O)n(CC3CC3)c2nn1Cc1cn(C)c2ccc(Cl)cc12`, the microsomal CLint in [1] and in [4] was above 100 µL/min/mg in each case. On Glutamate racemase, this compound returned an IC50 of 57 nM. For the same compound, the MIC was 0.5 µg/mL (≈ 0.899 µM) with Helicobacter pylori [2] and 1 µg/mL (≈ 1.8 µM) in the series with Helicobacter pylori [3].
For `Cc1oc(S(C)(=O)=O)cc1-c1c2c(=O)n(C)c(=O)n(CC3CC3)c2nn1Cc1ccnc2ccc(Cl)cc12`, the figures for the microsomal CLint in [1] and in [4] were 61 µL/min/mg and 22 µL/min/mg, respectively. The same compound yielded an IC50 against Glutamate racemase of 51 nM. Besides, in the series on Helicobacter pylori [3], the minimum inhibitory concentration (MIC) was determined as 4 µg/mL (≈ 7.22 µM).
As to `CONS(=O)(=O)c1cc(-c2c3c(=O)n(C)c(=O)n(CC4CC4)c3nn2Cc2ccnc3ccc(Cl)cc23)n(C)c1`, the half-inhibitory concentration (IC50) against Glutamate racemase worked out at 55 nM. In addition, the MIC against Helicobacter pylori [2] came to 4 µg/mL (≈ 6.85 µM); in the series on Helicobacter pylori [3], 16 µg/mL (≈ 27.4 µM).
As to `Cn1cc(S(C)(=O)=O)cc1-c1c2c(=O)n(C)c(=O)n(CC3CC3)c2nn1Cc1ccnc2ccc(Cl)cc12`, the Cp in the series on Mus musculus was 1200 ng/mL. Moreover, the microsomal CLint is below 14 µL/min/mg in [1] and 20 µL/min/mg in [4]. Further, the bioavailability in [5] came out at 60%. The compound further came in with a concentration for half-maximal inhibition (IC50) on Glutamate racemase of 34 nM. Moreover, the minimal inhibitory concentration (MIC) against Helicobacter pylori [2] worked out at 0.5 µg/mL (≈ 0.904 µM); in the series on Helicobacter pylori [3] it was 2 µg/mL (≈ 3.62 µM).
`CNS(=O)(=O)c1cc(-c2c3c(=O)n(C)c(=O)n(CC4CC4)c3nn2Cc2c[nH]c3ccc(Cl)cc23)n(C)c1`: the intrinsic metabolic clearance (microsomal CLint) in [1] and in [4] was above 100 µL/min/mg throughout. This compound came in with a concentration for half-maximal inhibition (IC50) against Glutamate racemase of 27 nM. Besides, the minimum inhibitory concentration (MIC) with Helicobacter pylori [2] worked out at 0.5 µg/mL (≈ 0.899 µM); with Helicobacter pylori [3] it was 16 µg/mL (≈ 28.8 µM).
In the case of `Cn1cc(S(C)(=O)=O)cc1-c1c2c(=O)n(C)c(=O)n(CC3CC3)c2nn1Cc1c[nH]c2ccc(Cl)cc12`, the microsomal CLint was found to be 64 µL/min/mg in series [1] and 49 µL/min/mg in series [4]. In addition, inhibition against Glutamate racemase was half-maximal at 26 nM (IC50). The results for the MIC against Helicobacter pylori [2] and against Helicobacter pylori [3] were 0.5 µg/mL (≈ 0.924 µM) and 4 µg/mL (≈ 7.39 µM), respectively.
Consider `Cn1c(=O)c2c(-c3oc(S(C)(=O)=O)cc3Cl)n(Cc3ccnc4ccc(Cl)cc34)nc2n(CC2CC2)c1=O`, for which the microsomal CLint stood at 22 µL/min/mg in series [1] and 19 µL/min/mg in [4]. This compound also gave a half-maximal inhibitory concentration (IC50) against Glutamate racemase of 59 nM. Besides, the MIC against Helicobacter pylori [2] and against Helicobacter pylori [3] was 4 µg/mL (≈ 6.96 µM) throughout.
On to `CNS(=O)(=O)c1cc(-c2c3c(=O)n(C)c(=O)n(CC4CC4)c3nn2Cc2ccnc3ccc(Cl)cc23)n(C)c1`, for which the intrinsic clearance (microsomal CLint) in [1] and in series [4] was above 100 µL/min/mg throughout. On Glutamate racemase, this compound came in with a half-maximal inhibitory concentration (IC50) of 44 nM. The MIC is 1 µg/mL (≈ 1.76 µM) against Helicobacter pylori [2] and 16 µg/mL (≈ 28.2 µM) in the series with Helicobacter pylori [3].
